Assay results taken from ChEMBL document CHEMBL2396518, “A facile synthesis, anti-inflammatory and analgesic activity of isoxazolyl-2,3-dihydrospiro[benzo[f]isoindole-1,3'-indoline]-2',4,9-triones” (2013).

Assays:
Type in all cases: functional
Mus musculus [1] = assay: Analgesic activity in Swiss albino mouse assessed as inhibition of acetic acid-induced writhing at 50 mg/kg, po administered 30 mins followed by acetic acid challenge measured for 20 mins relative to control
Method in brief: (§1)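 Mice were fasted 18 h with water ad libitum and split into 6 groups. Test agents were dosed orally at 50 mg/kg, with diclofenac 50 mg/kg as standard. After 30 min, 1.0% v/v acetic acid was given ip at 1 mL/100 g. Writhes were counted over 20 min. % inhibition = (mean control writhes − mean test writhes)/mean control writhes × 100. Results are mean ± S.E.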

Rattus norvegicus [2] = assay: Antiinflammatory activity in carrageenan-induced Wistar rat paw edema model assessed as paw volume at 100 mg/kg, po administered 30 mins prior to carrageenan challenge measured at 2 hrs by plethysmographic analysis (reference value: 1.07 +/- 0.08 ml)
Rattus norvegicus [3] = assay: Antiinflammatory activity in carrageenan-induced Wistar rat paw edema model assessed as paw volume at 100 mg/kg, po administered 30 mins prior to carrageenan challenge measured at 1 hr by plethysmographic analysis (reference value: 0.90 +/- 0.05 ml)
Rattus norvegicus [4] = assay: Antiinflammatory activity in carrageenan-induced Wistar rat paw edema model assessed as paw volume at 100 mg/kg, po administered 30 mins prior to carrageenan challenge measured at 6 hrs by plethysmographic analysis (reference value: 0.96 +/- 0.03 ml)
Rattus norvegicus [5] = assay: Antiinflammatory activity in carrageenan-induced Wistar rat paw edema model assessed as paw volume at 100 mg/kg, po administered 30 mins prior to carrageenan challenge measured at 4 hrs by plethysmographic analysis (reference value: 1.2 +/- 0.05 ml)
Mus musculus [6] = assay: Analgesic activity in Swiss albino mouse assessed as inhibition of acetic acid-induced writhing at 50 mg/kg administered 30 mins followed by acetic acid challenge measured for 20 mins relative to control; method in brief: as §1

Cc1ccc2c(c1)C1(C(=O)N2)C2=C(CN1c1c(C)noc1/C=C/c1ccccc1)C(=O)c1ccccc1C2=O (stereo unspecified)
inhibition in vivo at 50 mg/kg (Mus musculus [1]): 19.5%
Activity (Rattus norvegicus [2]): 0.89 mL
Activity (Rattus norvegicus [3]): 0.77 mL
Activity (Rattus norvegicus [4]): 0.55 mL
Activity (Rattus norvegicus [5]): 0.83 mL

Cc1noc(/C=C/c2ccccc2)c1N1CC2=C(C(=O)c3ccccc3C2=O)C12C(=O)Nc1ccccc12 (stereo unspecified)
inhibition in vivo at 50 mg/kg (Mus musculus [1]): 22.4%
Activity (Rattus norvegicus [2]): 0.84 mL
Activity (Rattus norvegicus [3]): 0.75 mL
Activity (Rattus norvegicus [4]): 0.6 mL
Activity (Rattus norvegicus [5]): 0.75 mL

Cc1noc(/C=C/c2ccc(Cl)cc2Cl)c1N1CC2=C(C(=O)c3ccccc3C2=O)C12C(=O)Nc1ccccc12 (stereo unspecified)
inhibition in vivo at 50 mg/kg (Mus musculus [1]): 44.8%
Activity (Rattus norvegicus [2]): 0.71 mL
Activity (Rattus norvegicus [3]): 0.57 mL
Activity (Rattus norvegicus [4]): 0.32 mL
Activity (Rattus norvegicus [5]): 0.54 mL

Cc1noc(/C=C/c2ccccc2)c1N1CC2=C(C(=O)c3ccccc3C2=O)C12C(=O)Nc1ccc(Cl)cc12 (stereo unspecified)
inhibition in vivo at 50 mg/kg (Mus musculus [1]): 16.5%
Activity (Rattus norvegicus [2]): 0.83 mL
Activity (Rattus norvegicus [3]): 0.82 mL
Activity (Rattus norvegicus [4]): 0.63 mL
Activity (Rattus norvegicus [5]): 0.82 mL

Cc1noc(/C=C/c2c(Cl)cccc2Cl)c1N1CC2=C(C(=O)c3ccccc3C2=O)C12C(=O)Nc1ccccc12 (stereo unspecified)
inhibition in vivo at 50 mg/kg (Mus musculus [1]): 48.3%
Activity (Rattus norvegicus [2]): 0.7 mL
Activity (Rattus norvegicus [3]): 0.54 mL
Activity (Rattus norvegicus [4]): 0.4 mL
Activity (Rattus norvegicus [5]): 0.67 mL

O=C(O)Cc1ccccc1Nc1c(Cl)cccc1Cl [DICLOFENAC]
inhibition in vivo at 50 mg/kg (Mus musculus [6]): 53.6%

Cc1ccc(/C=C/c2onc(C)c2N2CC3=C(C(=O)c4ccccc4C3=O)C23C(=O)Nc2ccccc23)cc1 (stereo unspecified)
inhibition in vivo at 50 mg/kg (Mus musculus [1]): 26.3%
Activity (Rattus norvegicus [2]): 0.8 mL
Activity (Rattus norvegicus [3]): 0.7 mL
Activity (Rattus norvegicus [4]): 0.54 mL
Activity (Rattus norvegicus [5]): 0.69 mL

Cc1noc(/C=C/c2ccc(Cl)cc2)c1N1CC2=C(C(=O)c3ccccc3C2=O)C12C(=O)Nc1ccccc12 (stereo unspecified)
inhibition in vivo at 50 mg/kg (Mus musculus [1]): 50.4%
Activity (Rattus norvegicus [2]): 0.69 mL
Activity (Rattus norvegicus [3]): 0.54 mL
Activity (Rattus norvegicus [4]): 0.41 mL
Activity (Rattus norvegicus [5]): 0.65 mL

COc1ccc2c(c1)C1(C(=O)N2)C2=C(CN1c1c(C)noc1/C=C/c1ccccc1)C(=O)c1ccccc1C2=O (stereo unspecified)
inhibition in vivo at 50 mg/kg (Mus musculus [1]): 18.4%
Activity (Rattus norvegicus [2]): 0.91 mL
Activity (Rattus norvegicus [3]): 0.73 mL
Activity (Rattus norvegicus [4]): 0.6 mL
Activity (Rattus norvegicus [5]): 0.81 mL

COc1ccc(/C=C/c2onc(C)c2N2CC3=C(C(=O)c4ccccc4C3=O)C23C(=O)Nc2ccccc23)cc1 (stereo unspecified)
inhibition in vivo at 50 mg/kg (Mus musculus [1]): 19.6%
Activity (Rattus norvegicus [2]): 0.91 mL
Activity (Rattus norvegicus [3]): 0.8 mL
Activity (Rattus norvegicus [4]): 0.6 mL
Activity (Rattus norvegicus [5]): 0.65 mL

Cc1noc(/C=C/c2ccccc2O)c1N1CC2=C(C(=O)c3ccccc3C2=O)C12C(=O)Nc1ccccc12 (stereo unspecified)
inhibition in vivo at 50 mg/kg (Mus musculus [1]): 20.4%
Activity (Rattus norvegicus [2]): 0.81 mL
Activity (Rattus norvegicus [3]): 0.78 mL
Activity (Rattus norvegicus [4]): 0.52 mL
Activity (Rattus norvegicus [5]): 0.8 mL
